ZTA DNA inh – blocks Epstein-Barr virus ZTA, an EBNA-1 counter-screen | ZTA-DNA binding, fluorescence polarization | inhibition, % at 11 µM | 0.15% of 320,000 active | AID 2234; in the data active = inhibition above about 33%
Target sequence (P03206 whole entry, looked up): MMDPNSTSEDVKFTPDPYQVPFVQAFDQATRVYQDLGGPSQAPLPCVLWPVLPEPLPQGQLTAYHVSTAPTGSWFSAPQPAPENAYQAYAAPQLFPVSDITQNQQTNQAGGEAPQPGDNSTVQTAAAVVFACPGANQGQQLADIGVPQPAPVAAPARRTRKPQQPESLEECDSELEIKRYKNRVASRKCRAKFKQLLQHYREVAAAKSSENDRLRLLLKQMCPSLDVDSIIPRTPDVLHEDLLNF
DNA FID counter – compounds displacing fluorescent DNA intercalator, primary screen, artefact control for HCV NS3 helicase inhibitor project, biochemical, FID fluorescence | inhibition, % at 7.9 µM | DNA fluorescent intercalator displacement | 0.17% of 290,000 active; in the data active = inhibition above about 37%;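 also: 0% = vehicle and 100% = reference compound; higher means more ethidium bromide displaced from hairpin DNA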
FGF22 binding – binders of human FGF22 protein, primary screen, FGF22 synaptogenesis inhibitor project, biophysical, thermal shift, single point. AID 651658, 2012. activity (Tm shift, normalised), % at 9.99 µM. Fibroblast growth factor 22 (Homo sapiens), Q9HCT0. 1.5% of 340,000 active. recombinant FGF22 thermal shift, SYPRO orange fluorescence; percent of sucrose octasulfate shift, DMSO zero;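 active = mean Tm shift, scaled 0 neutral to 100 positive control, at about 1.3% or above, every replicate too, limit read from the data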
Target sequence (Q9HCT0 whole entry, looked up): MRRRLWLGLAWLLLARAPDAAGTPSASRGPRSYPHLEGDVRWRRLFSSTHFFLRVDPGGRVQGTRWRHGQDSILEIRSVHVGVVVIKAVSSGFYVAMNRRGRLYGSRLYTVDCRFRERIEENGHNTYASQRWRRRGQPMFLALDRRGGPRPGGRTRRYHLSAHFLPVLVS
HCV NS3 hel inh – inhibitors of HCV NS3 helicase, primary screen, biochemical, Cy5 molecular beacon fluorescence; NS3 helicase DNA unwinding; inhibition, % at 10.9 µM; 0.56% of 290,000 active; AID 1800, 2009;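 active = inhibition above the mean of all tested compounds plus 3 SD, set per campaign, cut at about 35% in these data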;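 also: 0% = DMSO wells and 100% = thioflavine S control wells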
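System: HCV NS3 helicase fragment; control set: DMSO and thioflavine S; technique: Cy5 fluorescence at 0 and 60 min, beacon hairpin quenching; reagent: beacon DNA duplex substrate plus ATP; replicates: singlicate; schedule: 1 h reaction at 25 °C, ATP-initiated; medium: MOPS buffer pH 6.5 with MgCl2, DTT, Tween20, BSA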
GRIN3A LBD mod – binders of NR3A ligand-binding domain, primary screen, biophysical, differential scanning fluorimetry, uHTS | AID 1259313, 2017 | 2.5% of 340,000 active | Tm shift relative to glycine control, % at 25 µM | Glutamate receptor ionotropic, NMDA 3A (GRIN3A) ligand-binding domain | NR3A LBD differential scanning fluorimetry, Tm shift; 0% = protein alone, 100% = glycine-bound protein;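 active = melting temperature shift of at least 10% of the positive control shift, at one fixed dose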
EBNA-1 inh – EBNA-1 DNA-binding inhibitors, primary screen, biochemical, fluorescence polarization; inhibition, % at 14.8 µM; 0.34% of 300,000 active; AID 1950, 2009; in the data active = inhibition above about 28%
EBNA-1 inh conf – EBNA-1 DNA-binding inhibitors, retest, confirmation, biochemical, fluorescence polarization, triplicate. Recombinant EBNA-1 DBD, Cy5-DNA fluorescence polarization. inhibition, % at 14.8 µM. shares compounds with EBNA-1 inh. 35% of 830 active;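 active = mean inhibition across replicates above a set limit taken from the earlier primary screen, cut at about 28% in these data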;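 also: plate controls were EBNA-1 protein with DMSO for no effect and wells lacking EBNA-1 for full effect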
ZTA DNA inh trip – EBV Zta DNA binding inhibitors, counter-screen for EBNA-1 inhibitor project, biochemical, fluorescence polarization, triplicate; shares compounds with EBNA-1 inh; Zta-ZRE DNA binding, Cy5 fluorescence polarization; inhibition, % at 11.1 µM; 830 tested, under 10 active; AID 2328, 2010;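 active = mean inhibition over triplicates above a set limit taken from the primary EBNA-1 screen, cut at about 37% in these data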;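 also: purified full length Zta protein with Cy5 labeled ZRE DNA probe; 0% = Zta with DMSO and 100% = wells lacking Zta protein; inhibitors lower polarization by freeing the labeled DNA probe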
* = called active by the depositor. Rows were chosen to be rich in hits. Some 3.6% of all compounds tested hit in one or more screens of this group.

Screening CCCCN(C(=O)c1cccc(-n2cccc2)c1)c1c(N)n(Cc2ccccc2)c(=O)[nH]c1=O returned ZTA DNA inh 22, EBNA-1 inh 31*, EBNA-1 inh conf -4 and ZTA DNA inh trip -7.
For C[C@H](CO)N1C[C@H](C)[C@H](CN(C)C(=O)Nc2cccc3ccccc23)Oc2ncc(C#Cc3ccc(C(F)(F)F)cc3)cc2C1=O the results were FGF22 binding 0.
For NS(=O)(=O)c1ccc(NC(=O)c2ccc(COc3ccccc3)o2)cc1 the results were ZTA DNA inh 3, DNA FID counter -2, FGF22 binding 0, HCV NS3 hel inh 0, GRIN3A LBD mod -1, EBNA-1 inh 39*, EBNA-1 inh conf 20 and ZTA DNA inh trip -2.
`CC(C)NC(=O)N(C)C[C@@H]1OCCCC[C@@H](C)Oc2ccc(NC(=O)Nc3ccc4c(c3)OCO4)cc2C(=O)N([C@@H](C)CO)C[C@H]1C` gave FGF22 binding 0.
CCOc1ccccc1C(=O)Nc1ccccc1C(N)=O was read as ZTA DNA inh -20, DNA FID counter 1, HCV NS3 hel inh -1, GRIN3A LBD mod -2 and EBNA-1 inh -8.
Screening C[C@H]1CCCCO[C@@H](CN(C)S(=O)(=O)c2ccccc2)[C@@H](C)CN([C@@H](C)CO)C(=O)c2cc(NS(C)(=O)=O)ccc2O1 returned FGF22 binding 0.
`CC(=O)c1ccc(NC(=O)c2ccc3snnc3c2)cc1` gave ZTA DNA inh 4, DNA FID counter -6, FGF22 binding 0, HCV NS3 hel inh 7, GRIN3A LBD mod 5 and EBNA-1 inh 2.
For CCOC(=O)N/N=C/c1c[nH]c2ccccc12 the results were ZTA DNA inh -7, DNA FID counter -3, FGF22 binding 0, HCV NS3 hel inh 0, GRIN3A LBD mod -1 and EBNA-1 inh -7.
`Cc1c(NC(=O)COC(=O)c2cc(-c3ccc(-c4ccccc4)cc3)nc3ccccc23)c(=O)n(-c2ccccc2)n1C` gave ZTA DNA inh 18, DNA FID counter -3, FGF22 binding 0, HCV NS3 hel inh 1, GRIN3A LBD mod -3, EBNA-1 inh 31*, EBNA-1 inh conf 16 and ZTA DNA inh trip -1.
`N#C/C(=C\c1cn(CCOc2ccccc2F)c2ccccc12)C(=O)NCc1cccs1` gave ZTA DNA inh 20, DNA FID counter 1, FGF22 binding 0, HCV NS3 hel inh -8, GRIN3A LBD mod -4, EBNA-1 inh 124*, EBNA-1 inh conf 26 and ZTA DNA inh trip -5.
For Cc1cc(=O)oc2c3c(cc(OCC(=O)N4CCC[C@H]4C(=O)O)c12)OC(C)(C)CC3 the results were ZTA DNA inh -2, DNA FID counter -27, FGF22 binding 0, HCV NS3 hel inh 5, GRIN3A LBD mod -1, EBNA-1 inh 174*, EBNA-1 inh conf -1 and ZTA DNA inh trip -5.
For NS(=O)(=O)c1ccc(NC(=O)/C=C/c2ccc3c(c2)OCO3)cc1 the results were ZTA DNA inh 33, DNA FID counter 3, FGF22 binding 0, HCV NS3 hel inh -19, GRIN3A LBD mod 12*, EBNA-1 inh 44*, EBNA-1 inh conf 14 and ZTA DNA inh trip 13.
`C[C@@H]1CN([C@@H](C)CO)C(=O)Cc2cc(NS(C)(=O)=O)ccc2O[C@@H]1CN(C)C` gave FGF22 binding 0.
COc1ccc2cc(C(=O)/C=C/c3cc(OC)c(OC)c(OC)c3)ccc2c1 was read as ZTA DNA inh 13, DNA FID counter -35, FGF22 binding 0, HCV NS3 hel inh -14, GRIN3A LBD mod -2, EBNA-1 inh 48*, EBNA-1 inh conf 0 and ZTA DNA inh trip 8.
Screening CC(C)NC(=O)C1CC(=O)N(c2ccc(F)c(Cl)c2)C1 (configuration not stated) returned ZTA DNA inh -18, DNA FID counter -1, HCV NS3 hel inh -7, GRIN3A LBD mod 1, EBNA-1 inh 32*, EBNA-1 inh conf 4 and ZTA DNA inh trip 6.
For COc1ccc(CNC(=O)C[C@@H]2CC[C@@H](NC(=O)c3cccc(F)c3)[C@H](CO)O2)cc1 the results were FGF22 binding 0.
C[C@H](CO)N1C[C@H](C)[C@H](CN(C)Cc2ccc(C(F)(F)F)cc2)OCCCC[C@H](C)Oc2ccc(NS(=O)(=O)c3ccc(F)cc3)cc2C1=O was read as FGF22 binding -1.
Screening COc1cccc(CNC(=O)C[C@H]2CC[C@@H](NS(=O)(=O)c3ccccc3OC)[C@@H](CO)O2)c1 returned FGF22 binding 0.
CC(C)N(Cc1nc(-c2ccccc2)no1)C(=O)C(C)(C)C was read as ZTA DNA inh -16, DNA FID counter -22, HCV NS3 hel inh -4, GRIN3A LBD mod 0 and EBNA-1 inh 6.
Screening Cc1ccc(Nc2nc(Oc3ccc(OCc4ccccc4)nn3)nc(N3CCOCC3)n2)cc1 returned ZTA DNA inh -6, DNA FID counter -9, HCV NS3 hel inh 5, GRIN3A LBD mod 0, EBNA-1 inh 32*, EBNA-1 inh conf 3 and ZTA DNA inh trip -5.
CC1CCN(C(=O)c2ccc3c(c2NCCO)C(=O)c2ccccc2C3=O)CC1 was read as ZTA DNA inh -10, DNA FID counter -21, HCV NS3 hel inh -5, GRIN3A LBD mod 0 and EBNA-1 inh -4.
`Cc1ccc(C)c(C(=O)CCC(=O)N2CCN(c3cccc(C(F)(F)F)c3)CC2)c1` gave ZTA DNA inh 12, FGF22 binding 1 and GRIN3A LBD mod 4.
Screening Cc1cc(NC(=O)CSc2nc(-c3ccc(Cl)cc3)cs2)no1 returned ZTA DNA inh 15, DNA FID counter -2, HCV NS3 hel inh -7, GRIN3A LBD mod -1, EBNA-1 inh 40*, EBNA-1 inh conf 7 and ZTA DNA inh trip -12.
`COc1ccc2oc(C(=O)Nc3nccs3)c(C)c2c1` gave ZTA DNA inh -6, FGF22 binding 0, EBNA-1 inh 29*, EBNA-1 inh conf 55* and ZTA DNA inh trip 13.
